# Reference: PMC7341966 (Journal of medicinal chemistry, 2018)
# Square brackets hold non-standard residues; d marks the D form. Peptide text beside a SMILES is read from it. * marks the point of attachment. X4 = CC[C@H](C)[C@@H](OC(=O)[C@H](Cc1ccccc1)N(C)C)C(=O)*; X1 = CC[C@H](C)[C@@H](OC(=O)/C=C/c1ccccc1)C(=O)*; X3 = CC[C@H](C)[C@@H](OC(=O)/C=C\c1ccccc1)C(=O)*; X5 = CC[C@H](C)[C@@H](OC(=O)C#Cc1ccccc1)C(=O)*; X2 = CC[C@H](C)[C@@H](OC(=O)CCc1ccccc1)C(=O)*; Hmp(2R,3S) = CC[C@H](C)[C@@H](O)C(=O)O; dNMeF = CN[C@H](Cc1ccccc1)C(=O)O; NMeL = CN[C@@H](CC(C)C)C(=O)O; dHiv = CC(C)[C@@H](O)C(=O)O
# B1: CCL27: C-C motif chemokine ligand 27, ligand of CCR10 (protein, UniProt Q9Y4X3 25-112, looked up)
# C-C motif chemokine 27: FLLPPSTACCTQLYRKPLSDKLLRKVIQVELQEADGDCHLQAFVLHLAQRSICIHPQNPSLSQWFEHQERKLHGTLPKLNFGMLRKMG
# Experiments:
# [1] = test system: MDA-MB-231 breast cancer cells; assay: MTT cell viability assay in MDA-MB-231 cells; format: cell-based; details: MDA-MB-231, 48 h; for cytotoxicity: MTT, up to 100 μM
# In short: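 MDA-MB-231 cells kept in DMEM with 10% FBS were seeded at 10,000 cells/well. After 24 h they were exposed to graded test compound or DMSO solvent control for 48 h. Viability was measured by MTT.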
# Kallikrein 7 (KLK7) = Kallikrein 7 (KLK7) (Homo sapiens, UniProt P49862); assay: Protease inhibition assay, fluorescent peptide substrate; format: biochemical
# [2] = test system: panel of 241 GPCR targets; assay: GPCR profiling, gpcrMAX and orphanMAX panels; format: cell-based; details: 10 μM; hit = > 50% activity or inhibition
# In short: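 PathHunter β-arrestin enzyme fragment complementation in HEK293, CHO or U2OS lines stably expressing ProLink-tagged GPCR and EA-tagged β-arrestin. Test compound was 10 μM, one also at 20 μM; vehicle 1% final. Agonist mode: 90 or 180 min at 37 °C or RT. Chemiluminescence read after 1 h detection reagent. % activity/inhibition taken versus vehicle and control ligand.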
# [3] = test system: CXCR7, CCR10, OXTR, SSTR3, and TACR2; assay: GPCR secondary screen, dose-response against the five hits; format: cell-based; details: up to 20 μM
# In short: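 Secondary β-arrestin (PathHunter) screen on the five receptors, run in agonist and antagonist modes. Dosing was 10 points by 3-fold serial dilution from 20 μM, in duplicate, with 1% vehicle. Chemiluminescent β-galactosidase read after 1 h detection at RT.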
# MDA-MB-231 cells [4] = assay: Transwell migration assay, MDA-MB-231 cells; format: cell-based; details: 10 μM, 48 h
# In short: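 Transwell inserts with 8 μm pore PET membrane; MDA-MB-231 cells were exposed to test compound or solvent control. After incubation, non-migrated cells were wiped off, and migrated cells were crystal violet-stained and counted under a microscope.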
# CCR10 = biological target: T1, CCR10 (Homo sapiens, UniProt P46092); assay: PathHunter β-Arrestin GPCR assay, antagonist mode; format: cell-based; details: dose-response starting at 20 μM, duplicate
# T1 sequence (P46092 1-362): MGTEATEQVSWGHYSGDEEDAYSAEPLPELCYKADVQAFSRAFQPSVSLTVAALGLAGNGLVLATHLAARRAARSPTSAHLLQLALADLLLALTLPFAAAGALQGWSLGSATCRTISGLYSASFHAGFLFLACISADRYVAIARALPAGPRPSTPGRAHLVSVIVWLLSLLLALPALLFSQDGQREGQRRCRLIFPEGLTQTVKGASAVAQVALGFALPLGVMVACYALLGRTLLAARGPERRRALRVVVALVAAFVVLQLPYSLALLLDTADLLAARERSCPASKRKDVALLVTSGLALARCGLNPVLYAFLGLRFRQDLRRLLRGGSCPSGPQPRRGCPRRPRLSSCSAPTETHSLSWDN
# OXTR = biological target: T2, OXTR (Homo sapiens, UniProt P30559); assay: PathHunter β-Arrestin GPCR assay, antagonist mode; format: cell-based; details: dose-response starting at 20 μM, duplicate
# T2 sequence (P30559 1-389): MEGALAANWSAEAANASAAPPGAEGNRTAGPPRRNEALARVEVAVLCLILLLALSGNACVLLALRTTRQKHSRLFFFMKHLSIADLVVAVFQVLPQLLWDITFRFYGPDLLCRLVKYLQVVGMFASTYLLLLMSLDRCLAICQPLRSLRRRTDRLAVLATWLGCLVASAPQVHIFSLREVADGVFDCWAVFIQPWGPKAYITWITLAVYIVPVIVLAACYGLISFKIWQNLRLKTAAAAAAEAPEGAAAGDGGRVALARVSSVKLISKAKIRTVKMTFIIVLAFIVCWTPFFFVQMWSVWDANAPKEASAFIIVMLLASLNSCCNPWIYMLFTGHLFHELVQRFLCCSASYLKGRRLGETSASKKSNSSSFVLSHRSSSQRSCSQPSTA
# [5] = biological target: KLK7 (substrates desmoglein-2 and E-cadherin) (Homo sapiens, UniProt P49862); assay: Cleavage of KLK7 downstream substrates, biochemical assay; details: 10 μM
# [6] = test system: MDA-MB-468 breast cancer cells; assay: Dsg-2 shedding in MDA-MB-468 cells; format: cell-based
# [7] = test system: MDA-MB-468 breast cancer cells; assay: Transwell migration assay, MDA-MB-468 cells; format: cell-based; details: 48 h
# In short: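 5000 MDA-MB-468 cells in DMEM with 10% FBS were treated with graded test compound or solvent control. They were seeded into 8 μm pore PET transwell inserts, with the same compound concentration in complete medium on the other side. After 48 h at 37 °C, 5% CO2, non-migrated cells were swabbed off, and migrated cells were crystal violet-stained and counted microscopically. Triplicate.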
# SSTR3 = SSTR3 (Homo sapiens, UniProt P32745); assay: PathHunter β-Arrestin GPCR assay, antagonist mode; format: cell-based; details: dose-response starting at 20 μM, duplicate
# plasma kallikrein = details: read-out: Ki plasma kallikrein; cited from earlier work
# MDA-MB-231 cells [8] = assay: CCL27-induced proliferation of MDA-MB-231 cells; format: cell-based; details: serum deprived conditions, 48 h
# In short: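 MDA-MB-231 cells (10,000/well) were seeded in serum-free DMEM for 24 h. For the CCL27 response, cells got graded CCL27 for 48 h. For inhibition, cells were pretreated with test compound for 2 h, then given CCL27 (1 μg/mL final) and incubated 48 h. Viability was read by MTT against solvent control. Mean ± SD, n = 3, two-tailed unpaired t test.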
# Sequence of Kallikrein 7 (KLK7) (P49862 30-253): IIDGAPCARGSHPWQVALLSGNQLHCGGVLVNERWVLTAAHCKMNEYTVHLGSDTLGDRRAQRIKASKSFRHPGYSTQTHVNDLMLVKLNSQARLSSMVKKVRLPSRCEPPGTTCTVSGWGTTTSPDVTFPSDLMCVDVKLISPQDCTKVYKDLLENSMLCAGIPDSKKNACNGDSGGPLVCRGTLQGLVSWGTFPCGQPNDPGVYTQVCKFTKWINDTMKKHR
# Sequence of SSTR3 (P32745 whole entry): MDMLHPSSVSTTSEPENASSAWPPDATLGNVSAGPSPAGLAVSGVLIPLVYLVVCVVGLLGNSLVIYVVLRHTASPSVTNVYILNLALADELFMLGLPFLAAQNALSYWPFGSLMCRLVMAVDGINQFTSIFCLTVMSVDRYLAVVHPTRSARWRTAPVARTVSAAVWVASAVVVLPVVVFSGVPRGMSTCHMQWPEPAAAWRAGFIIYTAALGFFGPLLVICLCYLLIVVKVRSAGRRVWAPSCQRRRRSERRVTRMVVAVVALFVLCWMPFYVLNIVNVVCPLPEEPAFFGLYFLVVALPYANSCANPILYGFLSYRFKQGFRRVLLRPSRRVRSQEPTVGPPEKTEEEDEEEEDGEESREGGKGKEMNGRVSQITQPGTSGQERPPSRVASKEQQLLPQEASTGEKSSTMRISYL
# Sequence of KLK7 (substrates desmoglein-2 and E-cadherin) (P49862 30-253): as the sequence (P49862 30-253) above
molecule,measurement,setting,value
"CC[C@H](C)[C@@H](O)C(=O)N1CCC[C@H]1C(=O)NCC(=O)N(C)[C@@H](CC(C)C)C(=O)N[C@@H](C)C(=O)N(C)[C@H](Cc1ccccc1)C(=O)N1CCC[C@H]1C(=O)OC [Compound 1, brintonamide A] ({Hmp(2R,3S)}-PG[NMeL]A[dNMeF]P-OMe)",cytotoxicity,[1],did not show any cytotoxicity
same,IC50,Kallikrein 7 (KLK7),~20 µM
same,hits in GPCR profiling,[2],did not show any hits
same,activity against the tested GPCR targets,[3],did not show any activity
same,inhibition of migration,MDA-MB-231 cells [4],inactive
"COC(=O)[C@@H]1CCCN1C(=O)[C@@H](Cc1ccccc1)N(C)C(=O)[C@H](C)NC(=O)[C@H](CC(C)C)N(C)C(=O)CNC(=O)[C@@H]1CCCN1C(=O)[C@H](O)C(C)C [Compound 2, brintonamide B] (H-[dHiv]PG[NMeL]A[dNMeF]P-OMe)",cytotoxicity,[1],did not show any cytotoxicity
same,activity against the tested GPCR targets,[3],did not show any activity
"CC[C@H](C)[C@@H](OC(=O)[C@H](Cc1ccccc1)N(C)C)C(=O)N1CCC[C@H]1C(=O)NCC(=O)N(C)[C@@H](CC(C)C)C(=O)N[C@@H](C)C(=O)N(C)[C@H](Cc1ccccc1)C(=O)N1CCC[C@H]1C(=O)OC [Compound 3, brintonamide C] (X4-PG[NMeL]A[dNMeF]P-OMe)",IC50 antagonist CCR10,CCR10,did not show any activity
same,IC50 antagonist OXTR,OXTR,did not show any activity
"CC[C@H](C)[C@@H](OC(=O)/C=C/c1ccccc1)C(=O)N1CCC[C@H]1C(=O)NCC(=O)N(C)[C@@H](CC(C)C)C(=O)N[C@@H](C)C(=O)N(C)[C@H](Cc1ccccc1)C(=O)N1CCC[C@H]1C(=O)OC [Compound 4, brintonamide D] (X1-PG[NMeL]A[dNMeF]P-OMe)",cytotoxic effects,[1]; up to 10 μM (Figure 6B),no cytotoxic effects
same,IC50,Kallikrein 7 (KLK7),~20 µM
same,IC50 antagonist CCR10,CCR10,submicromolar activity
same,activity against the tested GPCR targets,[3],active against all five tested GPCR targets
same,cleavage of KLK7 downstream substrates desmoglein-2 and E-cadherin,[5],partially inhibited
same,Dsg-2 shedding,[6],unable to decrease Dsg-2 shedding
same,migration of MDA-MB-468 cells,[7],inhibiting the migration
"CC[C@H](C)[C@@H](OC(=O)/C=C\c1ccccc1)C(=O)N1CCC[C@H]1C(=O)NCC(=O)N(C)[C@@H](CC(C)C)C(=O)N[C@@H](C)C(=O)N(C)[C@H](Cc1ccccc1)C(=O)N1CCC[C@H]1C(=O)OC [Compound 5, brintonamide E] (X3-PG[NMeL]A[dNMeF]P-OMe)",IC50 antagonist SSTR3,SSTR3,inactive
"CC[C@H](C)[C@@H](OC(=O)CCc1ccccc1)C(=O)N1CCC[C@H]1C(=O)NCC(=O)N(C)[C@@H](CC(C)C)C(=O)N[C@@H](C)C(=O)N(C)[C@H](Cc1ccccc1)C(=O)N1CCC[C@H]1C(=O)OC [Compound 6, dehydro-brintonamide D/E] (X2-PG[NMeL]A[dNMeF]P-OMe)",IC50 antagonist SSTR3,SSTR3,inactive
"CC[C@H](C)[C@@H](OC(=O)C#Cc1ccccc1)C(=O)N1CCC[C@H]1C(=O)NCC(=O)N(C)[C@@H](CC(C)C)C(=O)N[C@@H](C)C(=O)N(C)[C@H](Cc1ccccc1)C(=O)N1CCC[C@H]1C(=O)OC [Compound 7, dihydro-brintonamide D/E] (X5-PG[NMeL]A[dNMeF]P-OMe)",activity against the tested GPCR targets,[3],did not exhibit any activity
Ecallantide,Ki,plasma kallikrein,0.025 nM
B1,cell proliferation in response to CCL27 stimulation,MDA-MB-231 cells [8],increased in a dose-dependent manner
